Results of several laboratories.
Protocols differ between the studies behind these lines.
AHR: Aryl hydrocarbon receptor (AHR, Homo sapiens, UniProt P35869)
SLC10A2: Ileal sodium/bile acid cotransporter (SLC10A2, Homo sapiens, UniProt Q12908)

CC[C@H](C)[C@H](NC(=O)[C@H](CCCCN)NC(=O)[C@H](CO)NC(=O)[C@H](CC(=O)O)NC(=O)[C@H](CCCCN)NC(=O)[C@H](CCCCN)NC(=O)CNC(=O)[C@H](Cc1c[nH]cn1)NC(=O)[C@@H](N)CCC(N)=O)C(=O)N[C@H](C(=O)N[C@@H](CC(=O)O)C(=O)N[C@@H](Cc1c[nH]cn1)C(=O)N[C@@H](Cc1ccccc1)C(=O)N[C@@H](CCSC)C(=O)N[C@@H](CCCNC(=N)N)C(=O)O)[C@@H](C)O  Kd (Proliferating cell nuclear antigen (PCNA, Homo sapiens, UniProt P12004); binding; ITC; pH 7.4): 45.3 µM
Cc1[nH]c2ccccc2c1C(=O)c1ccccc1  EC50 (AHR; reporter gene; agonist; luciferase): > 10 µM
Cc1cnc(-c2ccc(-c3ccc(NC(=O)Nc4c(F)cc(F)cc4F)cc3F)c3c2C(=O)NC3)[nH]1  Kd (Epithelial discoidin domain-containing receptor 1 (DDR1, Homo sapiens, UniProt Q08345); binding; competition with immobilised ligand): 0.0021 µM
O=C(c1ccccn1)c1c[nH]c2ccccc12  EC50 (AHR; reporter gene; agonist; luciferase): > 0.01 µM
CCc1c(C)sc(NC(=O)C(Sc2ccccc2)c2ccccc2)c1C(=O)OC (stereo not drawn)  EC50 (Cannabinoid receptor 2 (CNR2, Homo sapiens, UniProt P34972); cAMP; agonist; TR-FRET): 0.0251 µM
CSCC[C@H](NC(=O)[C@@H](NC(=O)[C@@H](N)Cc1ccc(O)cc1)C(C)C)C(=O)NCC(=O)N[C@@H](Cc1c[nH]cn1)C(=O)N[C@@H](Cc1ccccc1)C(=O)N[C@@H](CCCNC(=N)N)C(=O)N[C@@H](Cc1c[nH]c2ccccc12)C(=O)N[C@@H](CC(=O)O)C(=O)O  EC50 (Melanocortin receptor 5 (MC5R, Homo sapiens, UniProt P33032); reporter gene; agonist): 4.46 µM
CCOC(=O)c1cccc(C(=O)c2c[nH]c3ccccc23)n1  EC50 (AHR; reporter gene; agonist; luciferase): 1.11 µM
CCN(CC)CCCC(C)Nc1ccnc2cc(Cl)ccc12 (stereo not drawn)  Ki (SLC10A2; transporter uptake; inhibitor): 6320 µM
O=C(CCCCCCNC(=O)c1cnc(N(c2ccccc2)c2ccccc2)nc1)NO  Kd (Polyamine deacetylase HDAC10 (HDAC10, Homo sapiens, UniProt Q969S8); cell-free assay): 0.456 µM
NS(=O)(=O)c1cc2c(cc1Cl)N=CNS2(=O)=O  Ki (SLC10A2; transporter uptake; inhibitor): 1220 µM
O=C(N[C@H]1COC(=O)[C@@H](NC(=O)c2cccc(O)c2O)COC(=O)[C@@H](NC(=O)c2cccc(O)c2O)COC1=O)c1cccc(O)c1O  Kd (Neutrophil gelatinase-associated lipocalin (LCN2, Homo sapiens, UniProt P80188, C107S); binding; fluorescence; pH 5.5): 0.0055 µM
COCCOC(=O)C1=C(C)NC(C)=C(C(=O)OC/C=C/c2ccccc2)C1c1cccc([N+](=O)[O-])c1 (stereo not drawn)  Ki (SLC10A2; transporter uptake; inhibitor): 45.2 µM
O=C(c1cccc(Cl)n1)c1c[nH]c2ccccc12  EC50 (AHR; reporter gene; agonist; luciferase): 0.178 µM
CCOC(=O)C1=C(C)NC(C)=C(C(=O)OC)C1c1cccc([N+](=O)[O-])c1 (stereo not drawn)  Ki (SLC10A2; transporter uptake; inhibitor): 34.1 µM
COc1ccccc1C(=O)c1c[nH]c2ccccc12  EC50 (AHR; reporter gene; agonist; luciferase): > 10 µM
